Legend:
[1] = biological target: Sodium/hydrogen exchanger 1 (Homo sapiens, UniProt P19634); assay: Inhibition of human NHE1 expressed in PS120 cells; format: cell-based
Outline: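 PS120 variant cells selectively expressing human NHE-1. Inhibition measured as the effect on sodium-dependent pH recovery after imposed intracellular acidosis. IC50 values are means of three experiments.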

Heart [2] = assay: Cardioprotective effect against ischemia reperfusion injury in rat heart assessed as recovery of rate pressure product at 10 uM; format: functional
Outline: (§1)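 Isolated rat heart ischemia/reperfusion model. Hearts exposed to 10 µM compound for 10 min before ischemia. Read-outs are recovery of contractile function as rate-pressure product (% RPP) and left ventricular end-diastolic pressure (mmHg), each compared with a vehicle group. Values are means, n = 3 or higher.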

Heart [3] = assay: Cardioprotective effect against ischemia reperfusion injury in rat heart assessed as left ventricular end diastolic pressure at 10 uM; format: functional; outline: as §1
Rattus norvegicus = assay: Cardioprotective effect against ischemia reperfusion injury in rat myocardial infarction model assessed as ratio of infarction size to area at risk at 0.1 mg/kg, iv; format: functional, Myocardium
Outline: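 Rat myocardial infarction model. Animals stabilized 20 min after left thoracotomy, then 45 min coronary artery occlusion and 90 min reperfusion. Compound given at 0.1 mg/kg as bolus intravenous injection 5 min before ischemia onset. Infarct size measured as a ratio to area at risk (IS/AAR, %), compared with vehicle. Means, n = 3 or higher.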

Sodium/hydrogen exchanger 1, sequence (P19634 whole entry): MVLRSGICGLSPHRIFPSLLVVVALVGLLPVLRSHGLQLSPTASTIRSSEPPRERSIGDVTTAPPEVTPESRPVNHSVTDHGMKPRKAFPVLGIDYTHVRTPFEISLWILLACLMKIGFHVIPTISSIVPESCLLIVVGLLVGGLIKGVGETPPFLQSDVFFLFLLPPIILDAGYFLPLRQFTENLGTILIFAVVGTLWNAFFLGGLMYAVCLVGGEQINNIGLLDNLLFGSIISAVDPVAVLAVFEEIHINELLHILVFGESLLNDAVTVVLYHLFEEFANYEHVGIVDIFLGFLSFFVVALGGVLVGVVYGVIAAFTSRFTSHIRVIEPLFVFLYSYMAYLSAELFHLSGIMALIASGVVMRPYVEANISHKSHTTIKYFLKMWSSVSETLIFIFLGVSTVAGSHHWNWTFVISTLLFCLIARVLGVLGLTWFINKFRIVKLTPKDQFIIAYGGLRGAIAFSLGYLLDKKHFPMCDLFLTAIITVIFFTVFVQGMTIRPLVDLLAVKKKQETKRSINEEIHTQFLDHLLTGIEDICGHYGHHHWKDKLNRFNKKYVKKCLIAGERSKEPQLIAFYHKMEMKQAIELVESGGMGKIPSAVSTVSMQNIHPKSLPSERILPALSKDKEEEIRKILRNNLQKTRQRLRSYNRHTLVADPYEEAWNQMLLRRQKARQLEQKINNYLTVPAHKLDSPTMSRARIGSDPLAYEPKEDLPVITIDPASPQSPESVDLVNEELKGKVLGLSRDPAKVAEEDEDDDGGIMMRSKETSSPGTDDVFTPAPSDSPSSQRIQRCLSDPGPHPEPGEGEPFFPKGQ

Row | Structure (SMILES) | IC50 [1] [µM] | Activity (Heart [2]) [%] | Activity (Heart [3]) [mmHg] | Activity (Rattus norvegicus) [%]
1 | N=C(N)NC(=O)c1oc(-c2cccc(Cl)c2)cc1-n1cccc1 | 3 |  |  | 
2 | NC(N)=NC(=O)c1oc(-c2ccccc2F)cc1N | 1.2 | 62 | 20 | 
3 | Cc1cccc(-c2cc(N)c(C(=O)NC(=N)N)o2)c1 | 0.77 |  |  | 
4 | CC(=O)N(C)c1cc(-c2ccccc2)oc1C(=O)NC(=N)N | > 30 |  |  | 
5 | CC(=O)N(C)c1cc(-c2cc(Cl)ccc2Cl)oc1C(=O)N=C(N)N | > 30 |  |  | 
6 | COc1ccc(Cl)cc1-c1cc(N(C)C(C)=O)c(C(=O)NC(=N)N)o1 | 33 |  |  | 
7 | COc1ccc(Cl)cc1-c1cc(-c2ccccc2)c(C(=O)NC(=N)N)o1 | 5.6 |  |  | 
8 | CC(=O)Nc1cc(-c2ccccc2)oc1C(=O)N=C(N)N | 14 |  |  | 
9 | CC(=O)Nc1cc(-c2cc(Cl)ccc2Cl)oc1C(=O)N=C(N)N | 6.2 |  |  | 
10 | COc1ccc(Cl)cc1-c1cc(NC(C)=O)c(C(=O)N=C(N)N)o1 | 4.5 |  |  | 
11 | N=C(N)NC(=O)c1oc(-c2cccc(Cl)c2)cc1N1CCCC1 | 5.1 |  |  | 
12 | NC(N)=NC(=O)c1oc(-c2cccc(Cl)c2)cc1N1CCCCC1 | 16 |  |  | 
13 | CC(=O)N(C)c1cc(-c2cccc(Cl)c2)oc1C(=O)NC(=N)N | > 30 |  |  | 
14 | CNc1cc(-c2cccc(Cl)c2)oc1C(=O)N=C(N)N | 0.82 |  |  | 
15 | CNc1cc(-c2ccccc2)oc1C(=O)N=C(N)N | 0.82 |  |  | 
16 | N=C(N)NC(=O)c1oc(-c2ccccc2)cc1N | 2.3 |  |  | 
17 | NC(N)=NC(=O)c1oc(-c2cccc(F)c2)cc1N | 0.68 | 49 | 25 | 
18 | CC(=O)Nc1cc(-c2cccc(Cl)c2)oc1C(=O)NC(=N)N | 14 |  |  | 
19 | CC(C)c1ccc(C(=O)N=C(N)N)cc1S(C)(=O)=O [CARIPORIDE] |  | 48 | 24 | 41

Continued by falling IC50 [1], values first:

Row | IC50 [1] [µM] | Structure (SMILES) | Activity (Heart [2]) [%] | Activity (Heart [3]) [mmHg] | Activity (Rattus norvegicus) [%]
20 | 0.48 | NC(N)=NC(=O)c1oc(-c2cc(Cl)ccc2Cl)cc1N1CCCC1 |  |  | 
21 | 0.48 | NC(N)=NC(=O)c1oc(-c2cc(Cl)ccc2Cl)cc1N1CCCCC1 |  |  | 
22 | 0.41 | N=C(N)NC(=O)c1oc(-c2cc(F)ccc2F)cc1N |  |  | 
23 | 0.24 | Cc1ccccc1-c1cc(N)c(C(=O)N=C(N)N)o1 | 30 | 28 | 47
24 | 0.23 | CCc1cc(-c2cccc(Cl)c2)oc1C(=O)NC(=N)N |  |  | 
25 | 0.15 | COc1ccccc1-c1cc(N)c(C(=O)N=C(N)N)o1 | 30 | 31 | 55
26 | 0.15 | NC(N)=NC(=O)c1oc(-c2cccc(Cl)c2)cc1N | 33 | 27 | 53
27 | 0.13 | Cc1cc(-c2cc(F)ccc2F)oc1C(=O)N=C(N)N |  |  | 
28 | 0.12 | COc1ccc(F)cc1-c1cc(N)c(C(=O)NC(=N)N)o1 |  |  | 
29 | 0.12 | CN(C)c1cc(-c2cccc(Cl)c2)oc1C(=O)N=C(N)N |  |  | 
30 | 0.12 | CN(C)c1cc(-c2ccccc2)oc1C(=O)N=C(N)N |  |  | 
31 | 0.096 | CNc1cc(-c2cc(Cl)ccc2Cl)oc1C(=O)N=C(N)N |  |  | 
32 | 0.072 | Cc1ccc(C)c(-c2cc(N)c(C(=O)NC(=N)N)o2)c1 |  |  | 
33 | 0.024 | Cc1cc(-c2cccc(Cl)c2)oc1C(=O)NC(=N)N |  |  | 
34 | 0.016 | Cc1cc(-c2cc(Cl)ccc2Cl)oc1C(=O)NC(=N)N |  |  | 
35 | 0.015 | COc1ccc(Cl)cc1-c1cc(N)c(C(=O)N=C(N)N)o1 | 27 | 29 | 
36 | 0.012 | COc1ccc(Cl)cc1-c1cc(N(C)C)c(C(=O)N=C(N)N)o1 | 6.4 | 40 | 
37 | 0.01 | COc1ccc(Cl)cc1-c1cc(C)c(C(=O)N=C(N)N)o1 | 0.3 | 34 | 
38 | 0.009 | CN(C)c1cc(-c2cc(Cl)ccc2Cl)oc1C(=O)NC(=N)N |  |  | 
39 | 0.008 | N=C(N)NC(=O)c1oc(-c2cc(Cl)ccc2Cl)cc1N |  |  | 
